A selection: hits, their analogues and other compounds. The true share with any hit is near 6.6%.
M1 ag = M1 muscarinic receptor agonists, primary screen, CHO-M1 cells, Fluo-4 calcium, agonist mode | Muscarinic acetylcholine receptor M1 | Fluo-4 calcium fluorescence; active compounds read high | B-score at 10 µM | 64,000 compounds, 3% hits;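 active = fluorescence rise, raw or as B-score row- and column-corrected plate score, outside the 99.7% band of its plate's samples, either direction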
HER2 expr 66K = inhibitors of Her2 protein expression, primary screen, SKBR-3 cells, AlphaScreen, 66K library; Receptor tyrosine-protein kinase erbB-2 (Homo sapiens), P04626; SKBR-3 HER2 protein level, 18-24 h; active compounds read low; HER2 level % of control, % at 10 µM; 65,000 compounds, 0.69% hits; AID 645, 2007;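 active = HER2 level under 5% of the carrier-only control; inconclusive = no clear call, values can overlap the other calls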;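 note: 100% = DMSO carrier and 0% = 500 nM PU-H71 HSP90 inhibitor; lower value means stronger loss of Her2 protein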
BAP1 block = inhibitors of BAP1 deubiquitinase, primary screen, biochemical, Ub-AMC fluorescence, kinetic. 72,000 compounds, 0.48% hits. AID 436, 2006. calls only at 20 µM. recombinant BAP1, Ub-AMC hydrolysis fluorescence kinetic; active compounds read low. Ubiquitin carboxyl-terminal hydrolase BAP1 (Homo sapiens), Q92560;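 active = activity remaining at or below 50% of control, provided the compound also passes the data quality filters; inactive = the rest, including low values that fail the filters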;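 note: 100% = DMSO wells rate and 0% = substrate alone blank rate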
JNK3 inh = JNK3 kinase activity inhibitors, primary screen, biochemical, human, purified enzyme. HTS. inhibition, % at 8 µM. 60,000 compounds, 0.61% hits; in the data active = inhibition above about 17%;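 note: 0% = DMSO and 100% = reference inhibitor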
HEK293 NFkB inh = inhibitors of PMA/ionomycin-induced NF-kB reporter, primary screen, antigen receptor NF-kB inhibitor project, cell-based, HEK-293 luciferase reporter, luminescence; 62,000 compounds, 0.21% hits; HEK-293 NF-kB luciferase reporter; inhibition, % at 3 µM; AID 465, 2006;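 active = inhibition above the mean of all tested compounds plus 3 SD, cut at about 40% in these data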;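 note: 0% = stimulated DMSO wells and 100% = 10 µM reference inhibitor 5653914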
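Timing: 1 h pretreatment, 16 h stimulation, 37 °C; system: HEK-293 cells with stable firefly luciferase reporter driven by four HIV NF-kB elements; doses: 3 µM once, 0.30% DMSO; measured by: luciferase luminescence; control set: DMSO and 10 µM reference inhibitor; repeats: single test; reagent: PMA plus ionomycin mix as NF-kB-activating stimulus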
M1 antag = antagonists of rat M1 muscarinic receptor | CHO-M1 cells, Fluo-4 calcium, ACh EC80 antagonist mode; active compounds read low | B-score at 10 µM | 64,000 compounds, 3.4% hits;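 active = calcium fluorescence response, raw or row-and-column corrected B-score, differing from the plate sample mean either way at a set confidence level, mostly lower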
M1 ag confirm = rat M1 muscarinic receptor agonists, confirmation, CHO-M1 cells, Fluo-4 calcium, duplicate retest | shares compounds with M1 ag | Fluo-4 calcium fluorescence, agonist mode; actives lie on both sides | fluorescence change (max-min) at 10 µM | 1,700 compounds, 19% hits | AID 1488, 2009;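 active = fluorescence change differs from the solvent-only DMSO control mean at a set confidence level in both duplicate runs; inconclusive = differs from solvent-only control mean in just one of two runs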;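 note: an EC20 dose of acetylcholine follows compound addition during the same imaging run; raw fluorescence intensity difference in instrument units with no normalization to controls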
M4 agonist ctr = agonist activity at rat M4 receptor, confirmation, counter-screen for M1 allosteric modulator project, cell-based, agonist mode; AID 1741, 2009; 1,700 compounds, 9% hits; fluorescence change (max-min) at 10 µM; CHO M4/Gqi5 cells, Fluo-4 calcium fluorescence; actives lie on both sides; shares compounds with M1 ag;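 active = fluorescence change differing from the plate's solvent-only control wells at 99.7% confidence in both duplicates, whether higher or lower; inconclusive = differs from solvent controls in only one of two duplicates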
Starred values were filed as active, the others as inactive; i = inactive; ? = inconclusive; . = no result shown.

SMILES | M1 ag | HER2 expr 66K | BAP1 block | JNK3 inh | HEK293 NFkB inh | M1 antag | M1 ag confirm | M4 agonist ctr
CC(=O)Nc1ccc(N2C(=O)c3ccc(C(=O)O)cc3C2=O)cc1 | . | . | i | . | . | . | . | .
CCOC(=O)c1c(N=Cc2ccccc2O)sc(C)c1C | . | . | i | . | . | . | . | .
CCOc1cc(C(=S)N2CCOCC2)ccc1OC(=O)Cc1ccccc1 | . | . | i | . | . | . | . | .
CC(C)C(c1nnnn1C1CCCCC1)N1CCN(c2ncccn2)CC1 (configuration not stated) | 4.4* | 107 | i | 7 | 5 | 0.064 | -14 | -33
CN(C)c1ccc(/C=C/c2cc[n+]([O-])cc2)cc1 | 247* | 138 | i | -21 | -4 | 0.23 | 876* | 895*
Cc1ccccc1CN(c1ccc(C(=O)N2CCCC2)cc1)S(C)(=O)=O | 3.2* | 80 | i | -8 | 8 | 0.37 | 16 | -2
Cc1nc2ccc(N=Cc3cc(Br)ccc3O)cc2s1 | . | . | i | . | . | . | . | .
COC(=O)c1c(NC(=O)c2cccc(F)c2)sc2c1CCCC2 | . | . | i | . | . | . | . | .
COC(=O)c1ccccc1NC(=O)Cn1cnc2cc(C)c(C)cc21 | -2.8* | 79 | i | 8 | 11 | -0.43 | -3.3 | -26
COC(=O)CC1=C(C(=O)OC)C(c2ccncc2)C(C#N)=C(N)O1 (configuration not stated) | 0.22 | 69 | i | -9 | . | 0.078 | . | .
Cc1nnc(C)n1/N=C/c1cc(Br)cc(Br)c1O | 27* | 113 | i | 2 | . | 0.71 | 143* | ?
O=C(CN(Cc1ccco1)C(=O)CNS(=O)(=O)c1ccc(F)cc1)NCCc1ccccc1 | 2.5* | 96 | i | 1 | 1 | -0.96 | ? | ?
OCCNc1nc(N2CCN(Cc3ccccc3)CC2)nc2ccccc12 | 0.12 | 115 | i | -6 | 8 | -0.45 | . | .
Cc1nnc(NC(=O)C2C3C=CC(O3)C2C(=O)O)s1 (configuration not stated) | 3.4* | 86 | i | . | 16 | 0.59 | ? | -41
CC12CC(NC(=O)N1c1cccc(C(=O)NCc3ccc4c(c3)OCO4)c1)c1cc(Cl)ccc1O2 (configuration not stated) | 2.2* | 48 | i | . | 0 | -0.72 | ? | -50
CCOc1ccc(NC(=O)CN(c2cccc([N+](=O)[O-])c2)S(=O)(=O)c2ccccc2)cc1 | . | . | i | . | . | . | . | .
C#CC(O)(c1ccccc1)c1ccc(OC)cc1 (configuration not stated) | . | . | i | . | . | . | . | .
COc1ccc(C(=O)N2CCN(C(=O)c3ccco3)CC2)cc1OC | -0.23 | 122 | i | 5 | 13 | 0.83 | . | .
Cc1ccc(C(=O)NC(C(=O)N2CCCCC2)C23CC4CC(CC(C4)C2)C3)cc1 (configuration not stated) | . | . | i | . | . | . | . | .
CCN=C1SC(CC(=O)Nc2ccc(N3CCOCC3)cc2)C(=O)N1CC (configuration not stated) | 2.8* | 78 | i | -5 | 1 | -0.66 | ? | -52
Cc1ccnc(SCCn2c(N3CCN(c4ccccc4)CC3)nc3c2c(=O)[nH]c(=O)n3C)n1 | 6.4* | 78 | i | -7 | 14 | 0.053 | -7.8 | ?
O=C(Nc1ccc(F)cc1)c1ccc([N+](=O)[O-])cc1Cl | . | . | i | . | . | . | . | .
Cc1ccnc(SCC(=O)Nc2sc3c(c2C#N)CCCC3)n1 | 3.4* | 93 | i | 0 | 24 | -2.1 | -18 | ?
O=C(CN1CCOCC1)Nc1scc(-c2ccccc2)c1C(=O)N1CCOCC1 | 3.4* | 108 | i | 2 | 8 | -0.5 | ? | -34
Cc1cccc2cc3c(N)c(C#N)sc3nc12 | 8.6* | 78 | i | -9 | -2 | 0.27 | 8.9 | ?
SMILES | M1 ag | HER2 expr 66K | BAP1 block | JNK3 inh | HEK293 NFkB inh | M1 antag | M1 ag confirm | M4 agonist ctr
Cc1ccc(N(CCCN2C(=O)c3cccc4cccc(c34)C2=O)C(=O)c2ccccc2[N+](=O)[O-])cc1 | . | . | i | . | . | . | . | .
C=CCN1C(c2ccc(OCC)cc2)=CS/C1=C(\C#N)c1nnc2n1CCCCC2 | 6.6* | 67 | i | 0 | 22 | -0.61 | -3.7 | -24
CC1C2C(C)N(C)C(=O)N(C)C2N(C)C(=O)N1C (configuration not stated) | -0.23 | 84 | i | 4 | 11 | 0.0052 | . | .
CCCCNC(=O)CC1Nc2ccccc2NC1=O (configuration not stated) | 7.9* | 103 | i | 0 | 3 | -0.48 | 30 | ?
N=c1oc2ccccc2cc1C(=O)Nc1ccc(F)cc1 | . | . | i | . | . | . | . | .
CCOC(=O)c1ccc(NC(=O)c2ccc3nc(N)sc3c2)cc1 | . | . | i | . | . | . | . | .
O=C(NCc1ccco1)c1cccn2c(=O)c3sccc3nc12 | 2.9* | 102 | i | . | 12 | -3.2* | -18 | -60
CCOC(=O)C1CCCN(c2ncnc3c2cnn3-c2cccc(C)c2)C1 (configuration not stated) | 33* | 110 | i | . | 21 | -2.2* | 282* | -27
COc1ccc(CCNc2oc(COc3ccc(Br)cc3)nc2C#N)cc1OC | 4.9* | 104 | . | . | . | -0.38 | -24* | -72*
Cc1ccnc(NS(=O)(=O)c2ccc(NS(=O)(=O)c3c(C(C)C)cc(C(C)C)cc3C(C)C)cc2)n1 | . | . | i | . | . | . | . | .
COc1ccc(S(=O)(=O)Cc2ccc(C(=O)N3CCN(c4cccc(C)c4)C(C)C3)o2)cc1 (configuration not stated) | 3.4* | 63 | i | -1 | 9 | -1.4 | ? | -35
CN1c2ccc(I)cc2C(C)(C)C12C=Cc1cc([N+](=O)[O-])ccc1O2 (configuration not stated) | . | . | i | . | . | . | . | .
COC(=O)C1=C(C)N(C)C(=O)NC1c1cccc([N+](=O)[O-])c1 (configuration not stated) | . | . | i | . | . | . | . | .
